Assay results from ChEMBL document CHEMBL1240446, “Synthesis and biological activities of novel amine-derived bis-azoles as potential antibacterial and antifungal agents” (2010).
≈ marks a conversion by molar mass, not a printed value.

How the values were obtained:
Type in all cases: functional
Staphylococcus aureus [1] = assay: Antibacterial activity against Staphylococcus aureus ATCC 29213 after 24 hrs by micro-broth dilution method; details: ATCC 29213, 24 h
Procedure, shortened: (§1)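 Broth microdilution per NCCLS in Mueller-Hinton broth. Inoculum adjusted in sterile saline to 1×10^4–1×10^5 CFU. Compounds taken from DMSO stocks and serially diluted two-fold to final 256–0.25 µg/mL (11 levels). Incubation 37 °C, 24 h, with a DMSO solvent control. Growth read visually and spectrophotometrically. MIC is the lowest concentration that arrests growth.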

Escherichia coli = assay: Antibacterial activity against Escherichia coli ATCC 25922 after 24 hrs by micro-broth dilution method; details: ATCC 25922, 24 h
Procedure, shortened: (§2)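 MIC by broth microdilution following NCCLS methods. Inoculum adjusted in sterile saline to 1×10^4–1×10^5 CFU. Compounds from DMSO stocks, two-fold serial dilutions in Mueller-Hinton broth at 256 down to 0.25 µg/mL. Incubation 37 °C, 24 h. DMSO solvent control at matching dilutions. Growth read visually and spectrophotometrically. MIC is the lowest concentration arresting growth.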

Pseudomonas aeruginosa = assay: Antibacterial activity against Pseudomonas aeruginosa ATCC 27853 after 24 hrs by micro-broth dilution method; details: ATCC 27853, 24 h; procedure, shortened: as §2
Bacillus = assay: Antibacterial activity against Bacillus proteus ATCC 13315 after 24 hrs by micro-broth dilution method; details: ATCC 13315, 24 h; procedure, shortened: as §2
Staphylococcus aureus [2] = assay: Antibacterial activity against methicillin-resistant Staphylococcus aureus N315 after 24 hrs by micro-broth dilution method; details: N315, 24 h; procedure, shortened: as §1
Bacillus subtilis = assay: Antibacterial activity against Bacillus subtilis ATCC 21216 after 24 hrs by micro-broth dilution method; details: ATCC 21216, 24 h; procedure, shortened: as §2
Aspergillus fumigatus = assay: Antifungal activity against Aspergillus fumigatus ATCC 96918 after 24 hrs by micro-broth dilution method; details: ATCC 96918, 24 h
Procedure, shortened: (§3)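 Broth microdilution per NCCLS. Spore suspension in sterile distilled water, taken from 1-day-old cultures on Sabouraud agar, final 1–5×10^3 spores/mL. Compounds diluted from stocks in RPMI 1640 to eleven concentrations, 0.25–256 µg/mL. Incubation 35 °C, 24 h. Growth scored visually and spectrophotometrically. MIC is the lowest concentration arresting fungal growth.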

Candida albicans = assay: Antifungal activity against Candida albicans ATCC 76615 after 24 hrs by micro-broth dilution method; details: ATCC 76615, 24 h; procedure, shortened: as §3

| Structure (SMILES) | MIC (Staphylococcus aureus [1]) [µg/mL] | MIC (Escherichia coli) [µg/mL] | MIC (Pseudomonas aeruginosa) [µg/mL] | MIC (Bacillus) [µg/mL] | MIC (Staphylococcus aureus [2]) [µg/mL] | MIC (Bacillus subtilis) [µg/mL] | MIC (Aspergillus fumigatus) [µg/mL] | MIC (Candida albicans) [µg/mL] |
| --- | --- | --- | --- | --- | --- | --- | --- | --- |
| OCCN(CCO)Cc1ccc(F)cc1F | 256 (≈ 1110 µM) | 128 (≈ 554 µM) | 256 (≈ 1110 µM) | 256 (≈ 1110 µM) | > 256 | 256 (≈ 1110 µM) | > 256 | 256 (≈ 1110 µM) |
| OCCN(CCO)Cc1ccc(Cl)cc1Cl | 128 (≈ 485 µM) | 256 (≈ 969 µM) | 128 (≈ 485 µM) | 128 (≈ 485 µM) | 256 (≈ 969 µM) | 256 (≈ 969 µM) | 256 (≈ 969 µM) | 128 (≈ 485 µM) |
| OCCN(CCO)Cc1ccc(Cl)c(Cl)c1 | 256 (≈ 969 µM) | 128 (≈ 485 µM) | > 256 | 128 (≈ 485 µM) | > 256 | 128 (≈ 485 µM) | > 256 | > 256 |
| OCCN(CCO)Cc1ccccc1Cl | > 256 | > 256 | > 256 | 256 (≈ 1110 µM) | > 256 | > 256 | > 256 | > 256 |
| OCCN(CCO)Cc1cccc(Cl)c1 | > 256 | > 256 | > 256 | > 256 | > 256 | > 256 | > 256 | > 256 |
| OCCN(CCO)Cc1ccc(Cl)cc1 | > 256 | 256 (≈ 1110 µM) | 256 (≈ 1110 µM) | 256 (≈ 1110 µM) | > 256 | > 256 | > 256 | > 256 |
| Clc1ccc(CN(CCn2ccnc2)CCn2ccnc2)c(Cl)c1.O=[N+]([O-])O | 16 | 32 | 4 | 64 | 16 | 16 | > 256 | 128 |
| Clc1ccc(CN(CCn2ccnc2)CCn2ccnc2)cc1Cl.O=[N+]([O-])O | 16 | 4 | 64 | 32 | 16 | 16 | 64 | > 256 |
| Fc1ccc(CN(CCn2cncn2)CCn2cncn2)c(F)c1 | 128 (≈ 384 µM) | 64 (≈ 192 µM) | 8 (≈ 24 µM) | > 256 | > 256 | 64 (≈ 192 µM) | > 256 | > 256 |
| Clc1ccc(CN(CCn2cncn2)CCn2cncn2)c(Cl)c1 | 64 (≈ 175 µM) | 64 (≈ 175 µM) | 32 (≈ 87.4 µM) | 16 (≈ 43.7 µM) | 256 (≈ 699 µM) | > 256 | > 256 | 0.25 (≈ 0.683 µM) |
| Clc1ccc(CN(CCn2cncn2)CCn2cncn2)cc1Cl | 64 (≈ 175 µM) | 32 (≈ 87.4 µM) | 64 (≈ 175 µM) | 0.5 (≈ 1.37 µM) | 256 (≈ 699 µM) | 32 (≈ 87.4 µM) | > 256 | > 256 |
| Clc1ccccc1CN(CCn1cncn1)CCn1cncn1 | > 256 | 256 (≈ 772 µM) | 128 (≈ 386 µM) | > 256 | > 256 | > 256 | > 256 | > 256 |
| Clc1cccc(CN(CCn2cncn2)CCn2cncn2)c1 | 256 (≈ 772 µM) | > 256 | 16 (≈ 48.2 µM) | 32 (≈ 96.4 µM) | 256 (≈ 772 µM) | > 256 | > 256 | > 256 |
| Clc1ccc(CN(CCn2cncn2)CCn2cncn2)cc1 | > 256 | 256 (≈ 772 µM) | 16 (≈ 48.2 µM) | 128 (≈ 386 µM) | > 256 | > 256 | > 256 | > 256 |
| Fc1ccc(CN(CCn2ccnc2)CCn2ccnc2)c(F)c1 | 32 (≈ 96.6 µM) | 64 (≈ 193 µM) | 128 (≈ 386 µM) | 64 (≈ 193 µM) | 32 (≈ 96.6 µM) | 32 (≈ 96.6 µM) | > 256 | > 256 |
| Clc1ccc(CN(CCn2ccnc2)CCn2ccnc2)c(Cl)c1 | 8 (≈ 22 µM) | 16 (≈ 43.9 µM) | 4 (≈ 11 µM) | 32 (≈ 87.8 µM) | 16 (≈ 43.9 µM) | 32 (≈ 87.8 µM) | > 256 | 128 (≈ 351 µM) |
| Clc1ccc(CN(CCn2ccnc2)CCn2ccnc2)cc1Cl | 16 (≈ 43.9 µM) | 16 (≈ 43.9 µM) | 64 (≈ 176 µM) | 64 (≈ 176 µM) | 32 (≈ 87.8 µM) | 16 (≈ 43.9 µM) | 64 (≈ 176 µM) | > 256 |
| Clc1ccccc1CN(CCn1ccnc1)CCn1ccnc1 | 128 (≈ 388 µM) | 16 (≈ 48.5 µM) | 256 (≈ 776 µM) | > 256 | 256 (≈ 776 µM) | > 256 | > 256 | > 256 |

| Structure (SMILES) | MIC (Staphylococcus aureus [1]) [µg/mL] | MIC (Escherichia coli) [µg/mL] | MIC (Pseudomonas aeruginosa) [µg/mL] | MIC (Bacillus) [µg/mL] | MIC (Staphylococcus aureus [2]) [µg/mL] | MIC (Bacillus subtilis) [µg/mL] | MIC (Aspergillus fumigatus) [µg/mL] | MIC (Candida albicans) [µg/mL] |
| --- | --- | --- | --- | --- | --- | --- | --- | --- |
| Clc1cccc(CN(CCn2ccnc2)CCn2ccnc2)c1 | 64 (≈ 194 µM) | 32 (≈ 97 µM) | 32 (≈ 97 µM) | 64 (≈ 194 µM) | > 256 | 128 (≈ 388 µM) | > 256 | > 256 |
| Clc1ccc(CN(CCn2ccnc2)CCn2ccnc2)cc1 | 64 (≈ 194 µM) | 32 (≈ 97 µM) | 64 (≈ 194 µM) | 128 (≈ 388 µM) | 64 (≈ 194 µM) | 64 (≈ 194 µM) | > 256 | > 256 |
| Fc1ccc(CN(CCn2cnc3ccccc32)CCn2cnc3ccccc32)c(F)c1 | 64 (≈ 148 µM) | 128 (≈ 297 µM) | > 256 | 64 (≈ 148 µM) | > 256 | 64 (≈ 148 µM) | > 256 | > 256 |
| Clc1ccc(CN(CCn2cnc3ccccc32)CCn2cnc3ccccc32)c(Cl)c1 | 32 (≈ 68.9 µM) | 128 (≈ 276 µM) | 32 (≈ 68.9 µM) | 32 (≈ 68.9 µM) | 64 (≈ 138 µM) | 32 (≈ 68.9 µM) | > 256 | > 256 |
| Cc1cc2ncn(CCN(CCn3cnc4cc(C)c(C)cc43)Cc3ccc(Cl)cc3Cl)c2cc1C | 128 (≈ 246 µM) | 16 (≈ 30.7 µM) | 128 (≈ 246 µM) | 32 (≈ 61.5 µM) | > 256 | 64 (≈ 123 µM) | > 256 | > 256 |
| Cl.Fc1ccc(CN(CCn2cncn2)CCn2cncn2)c(F)c1 | 64 | 64 | 8 | 256 | > 256 | 32 | 256 | 32 |
| Cl.Clc1ccc(CN(CCn2cncn2)CCn2cncn2)c(Cl)c1 | 16 | 32 | 16 | 4 | 128 | 128 | 128 | 0.25 |
| Cl.Clc1ccc(CN(CCn2cncn2)CCn2cncn2)cc1Cl | 32 | 32 | 32 | 0.25 | 32 | 16 | 256 | 128 |
| Cl.Fc1ccc(CN(CCn2ccnc2)CCn2ccnc2)c(F)c1 | 16 | 16 | 64 | 32 | 16 | 8 | > 256 | 128 |
| Cl.Clc1ccc(CN(CCn2ccnc2)CCn2ccnc2)c(Cl)c1 | 4 | 16 | 4 | 32 | 8 | 8 | > 256 | 64 |
| Cl.Clc1ccc(CN(CCn2ccnc2)CCn2ccnc2)cc1Cl | 4 | 4 | 32 | 16 | 8 | 4 | 32 | > 256 |
| Fc1ccc(CN(CCn2cncn2)CCn2cncn2)c(F)c1.O=[N+]([O-])O | 128 | 128 | 16 | > 256 | > 256 | 32 | > 256 | 64 |
| Clc1ccc(CN(CCn2cncn2)CCn2cncn2)c(Cl)c1.O=[N+]([O-])O | 32 | 64 | 16 | 8 | 256 | 128 | 128 | 0.25 |
| Clc1ccc(CN(CCn2cncn2)CCn2cncn2)cc1Cl.O=[N+]([O-])O | 16 | 32 | 64 | 0.25 | 64 | 16 | > 256 | 256 |
| Fc1ccc(CN(CCn2ccnc2)CCn2ccnc2)c(F)c1.O=[N+]([O-])O | 32 | 32 | 64 | 64 | 32 | 16 | > 256 | 128 |
| O=C(N[C@H](CO)[C@H](O)c1ccc([N+](=O)[O-])cc1)C(Cl)Cl [CHLORAMPHENICOL] | 8 (≈ 24.8 µM) | 8 (≈ 24.8 µM) | 64 (≈ 198 µM) | 8 (≈ 24.8 µM) | 16 (≈ 49.5 µM) | 8 (≈ 24.8 µM) | – | – |
| OC(Cn1cncn1)(Cn1cncn1)c1ccc(F)cc1F [FLUCONAZOLE] | – | – | – | – | – | – | 256 (≈ 836 µM) | 0.5 (≈ 1.63 µM) |
| CCn1cc(C(=O)O)c(=O)c2cc(F)c(N3CCNCC3)cc21 [NORFLOXACIN] | 0.25 (≈ 0.783 µM) | 0.5 (≈ 1.57 µM) | 2 (≈ 6.26 µM) | 1 (≈ 3.13 µM) | 0.25 (≈ 0.783 µM) | 1 (≈ 3.13 µM) | – | – |
